Activity calls are given as the source filed them. No cut-off for these calls is given here.
What was measured:
[1] = Allosteric inhibition of SHP2 E76A mutant (unknown origin) expressed in Escherichia coli BL21(DE3) using DIFMUP as substrate preincubated for 20 mins followed by substrate addition measured after 20 mins by phosphatase assay; parameters: species or system Homo sapiens
How it was run: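 His-tagged SHP2 constructs expressed in E. coli BL21(DE3) (0.5 mM IPTG, 5 h, 30 °C) and Ni-column purified. 1.5 nM enzyme preincubated 20 min at room temperature with compound in 0.1 M sodium acetate pH 5.0. DIFMUP then added, 20 min further, fluorescence at 358/455 nm. Eight 3-fold dilutions, duplicate wells, IC50 from at least three independent experiments.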

[2] = system: Ramos; assay: Antiproliferative activity against human Ramos cells at 3 to 6 uM after 2 days by CellTiter-Glo assay; assay type: functional, cell-based
How it was run: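 3000 cells/well in 96-well plates, grown overnight, then inhibitor at indicated concentrations for 2 days (48 h). Viability by CellTiter-Glo; mean±s.d., n=3.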

In the case of CC1(N)CCN(c2nc(-c3ccc4cc(Br)ccc4c3)cs2)CC1, the IC50 [1] is reported as 710 nM and the Activity [2] is reported as “Active”.

Source: ChEMBL document CHEMBL4028906, “Allosteric Inhibitors of SHP2 with Therapeutic Potential for Cancer Treatment” (J Med Chem, 2017)
